Test results as given in PMC8028158 (ACS Omega, 2021).
Entries after “also recorded” stand apart in the source; their conditions may differ.

Experiments:
TRPC6 = target: T1, TRPC6 (Mus musculus, UniProt Q61143); experiment: Whole-cell voltage clamp of TRPC6 currents evoked by GSK1702934A; type: cell-based
T1 sequence (Q61143 1-930): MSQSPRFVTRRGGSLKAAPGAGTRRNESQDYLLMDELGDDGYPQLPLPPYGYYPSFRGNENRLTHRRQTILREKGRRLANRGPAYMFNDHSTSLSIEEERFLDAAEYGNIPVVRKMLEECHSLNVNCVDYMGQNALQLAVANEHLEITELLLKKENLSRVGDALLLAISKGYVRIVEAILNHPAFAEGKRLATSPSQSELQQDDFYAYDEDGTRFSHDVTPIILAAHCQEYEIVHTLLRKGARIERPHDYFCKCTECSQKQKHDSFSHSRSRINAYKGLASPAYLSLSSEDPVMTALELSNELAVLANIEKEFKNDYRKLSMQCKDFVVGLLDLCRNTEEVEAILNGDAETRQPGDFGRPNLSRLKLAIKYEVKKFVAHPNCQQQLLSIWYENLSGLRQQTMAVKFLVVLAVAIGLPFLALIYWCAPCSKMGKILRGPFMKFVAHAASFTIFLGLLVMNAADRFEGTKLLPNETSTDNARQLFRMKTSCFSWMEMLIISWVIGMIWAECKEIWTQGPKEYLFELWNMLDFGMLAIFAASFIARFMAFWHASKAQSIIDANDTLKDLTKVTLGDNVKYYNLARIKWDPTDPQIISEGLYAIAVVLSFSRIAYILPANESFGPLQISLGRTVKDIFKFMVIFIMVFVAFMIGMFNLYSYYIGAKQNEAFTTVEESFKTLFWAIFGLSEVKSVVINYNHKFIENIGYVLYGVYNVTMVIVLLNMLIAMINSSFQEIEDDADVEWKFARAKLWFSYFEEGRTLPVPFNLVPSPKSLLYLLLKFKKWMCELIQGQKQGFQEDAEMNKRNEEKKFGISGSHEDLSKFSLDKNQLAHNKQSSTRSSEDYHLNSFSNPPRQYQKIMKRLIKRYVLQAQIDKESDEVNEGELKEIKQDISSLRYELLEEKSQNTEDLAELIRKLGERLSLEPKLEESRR
Outline: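 TRPC6-expressing HEK293 cells were recorded with voltage ramps to obtain current–voltage relationships. Current was activated by GSK1702934A (1 μM) and test compound was applied at varying concentrations. IC50 was derived from a Hill-equation fit of the concentration-response curve.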

MKN-45 cells = experiment: MTT cell viability assay, MKN-45; type: cell-based, human; conditions: Homo sapiens, MKN-45, 72 h, read-out: IC50 cell proliferation, MKN-45
Outline: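 Cells were seeded at 2000 per well, incubated overnight and exposed to test compound for 72 h. MTT was added for 4 h, formazan was dissolved in DMSO and absorbance was read at 570 nm. Viability was normalized to untreated wells, giving mean ± SEM of three trials. IC50 was calculated from relative survival.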

TRPM8 = TRPM8 (Homo sapiens, UniProt Q7Z2W7); experiment: Selectivity Ca2+ assay in TRPM8-expressing HEK293 cells; type: cell-based; conditions: 1s 50 μM; Fluo-8
TRPM8, sequence (Q7Z2W7 whole entry, species assumed): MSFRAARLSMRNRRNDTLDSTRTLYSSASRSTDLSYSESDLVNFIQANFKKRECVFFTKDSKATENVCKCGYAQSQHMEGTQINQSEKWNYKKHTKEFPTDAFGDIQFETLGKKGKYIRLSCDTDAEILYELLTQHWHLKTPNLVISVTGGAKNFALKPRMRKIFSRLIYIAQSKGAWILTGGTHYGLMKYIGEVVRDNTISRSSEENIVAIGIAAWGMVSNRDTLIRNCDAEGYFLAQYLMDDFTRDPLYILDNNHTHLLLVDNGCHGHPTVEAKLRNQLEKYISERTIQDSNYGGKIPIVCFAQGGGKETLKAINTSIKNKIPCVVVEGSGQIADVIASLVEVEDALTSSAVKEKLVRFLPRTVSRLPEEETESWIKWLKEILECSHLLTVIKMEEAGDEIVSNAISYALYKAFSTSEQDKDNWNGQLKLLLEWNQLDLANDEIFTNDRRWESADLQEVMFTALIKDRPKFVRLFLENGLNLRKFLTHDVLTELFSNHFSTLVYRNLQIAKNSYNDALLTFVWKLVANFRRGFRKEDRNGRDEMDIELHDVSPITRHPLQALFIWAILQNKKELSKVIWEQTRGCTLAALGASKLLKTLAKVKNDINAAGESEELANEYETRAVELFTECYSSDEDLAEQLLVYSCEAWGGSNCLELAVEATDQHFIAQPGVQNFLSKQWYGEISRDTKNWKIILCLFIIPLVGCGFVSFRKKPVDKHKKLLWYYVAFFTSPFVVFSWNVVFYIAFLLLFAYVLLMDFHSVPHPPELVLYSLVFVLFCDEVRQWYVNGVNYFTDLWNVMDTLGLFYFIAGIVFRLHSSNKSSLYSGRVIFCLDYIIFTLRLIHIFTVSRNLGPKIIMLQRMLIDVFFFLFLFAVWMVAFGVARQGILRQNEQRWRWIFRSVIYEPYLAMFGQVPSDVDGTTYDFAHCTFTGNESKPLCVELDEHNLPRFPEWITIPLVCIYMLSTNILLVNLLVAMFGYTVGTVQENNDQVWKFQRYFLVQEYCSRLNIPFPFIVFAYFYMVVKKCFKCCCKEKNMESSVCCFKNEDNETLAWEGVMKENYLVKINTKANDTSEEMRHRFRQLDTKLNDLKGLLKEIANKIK

TRPV1 = TRPV1 (Homo sapiens, UniProt Q8NER1); experiment: Selectivity Ca2+ assay in TRPV1-expressing HEK293 cells; type: cell-based; conditions: 1s 50 μM; Fluo-8
TRPV1, sequence (Q8NER1 whole entry, species assumed): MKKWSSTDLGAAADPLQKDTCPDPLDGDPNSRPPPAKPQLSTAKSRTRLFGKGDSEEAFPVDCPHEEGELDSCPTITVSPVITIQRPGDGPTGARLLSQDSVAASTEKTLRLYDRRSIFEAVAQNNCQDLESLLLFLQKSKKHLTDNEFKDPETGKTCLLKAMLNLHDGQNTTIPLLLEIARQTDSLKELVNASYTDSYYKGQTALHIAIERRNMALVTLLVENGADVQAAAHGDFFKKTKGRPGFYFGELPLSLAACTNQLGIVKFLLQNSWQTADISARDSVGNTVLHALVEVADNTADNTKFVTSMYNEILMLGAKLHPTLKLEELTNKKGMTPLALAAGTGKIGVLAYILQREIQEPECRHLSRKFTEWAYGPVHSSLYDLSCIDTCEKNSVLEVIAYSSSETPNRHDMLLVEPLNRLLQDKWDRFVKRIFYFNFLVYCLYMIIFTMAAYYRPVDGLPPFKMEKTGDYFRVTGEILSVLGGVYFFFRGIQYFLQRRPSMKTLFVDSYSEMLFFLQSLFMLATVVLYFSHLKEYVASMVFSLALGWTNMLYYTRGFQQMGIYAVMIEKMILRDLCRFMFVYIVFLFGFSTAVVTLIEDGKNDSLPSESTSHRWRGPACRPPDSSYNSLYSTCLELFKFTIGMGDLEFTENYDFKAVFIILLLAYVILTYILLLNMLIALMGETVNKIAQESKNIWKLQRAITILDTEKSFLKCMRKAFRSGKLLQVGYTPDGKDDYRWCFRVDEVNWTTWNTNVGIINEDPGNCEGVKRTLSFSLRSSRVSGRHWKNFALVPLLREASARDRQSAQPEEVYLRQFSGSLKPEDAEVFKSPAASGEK

mouse TRPC5 = target: T2, mouse TRPC5 (Mus musculus, UniProt Q9QX29); experiment: Selectivity Ca2+ assay in TRPC5-expressing HEK293 cells; type: cell-based; conditions: 1s 50 μM; induced by 100 μM CCh; Fluo-8
T2 sequence (Q9QX29 1-975): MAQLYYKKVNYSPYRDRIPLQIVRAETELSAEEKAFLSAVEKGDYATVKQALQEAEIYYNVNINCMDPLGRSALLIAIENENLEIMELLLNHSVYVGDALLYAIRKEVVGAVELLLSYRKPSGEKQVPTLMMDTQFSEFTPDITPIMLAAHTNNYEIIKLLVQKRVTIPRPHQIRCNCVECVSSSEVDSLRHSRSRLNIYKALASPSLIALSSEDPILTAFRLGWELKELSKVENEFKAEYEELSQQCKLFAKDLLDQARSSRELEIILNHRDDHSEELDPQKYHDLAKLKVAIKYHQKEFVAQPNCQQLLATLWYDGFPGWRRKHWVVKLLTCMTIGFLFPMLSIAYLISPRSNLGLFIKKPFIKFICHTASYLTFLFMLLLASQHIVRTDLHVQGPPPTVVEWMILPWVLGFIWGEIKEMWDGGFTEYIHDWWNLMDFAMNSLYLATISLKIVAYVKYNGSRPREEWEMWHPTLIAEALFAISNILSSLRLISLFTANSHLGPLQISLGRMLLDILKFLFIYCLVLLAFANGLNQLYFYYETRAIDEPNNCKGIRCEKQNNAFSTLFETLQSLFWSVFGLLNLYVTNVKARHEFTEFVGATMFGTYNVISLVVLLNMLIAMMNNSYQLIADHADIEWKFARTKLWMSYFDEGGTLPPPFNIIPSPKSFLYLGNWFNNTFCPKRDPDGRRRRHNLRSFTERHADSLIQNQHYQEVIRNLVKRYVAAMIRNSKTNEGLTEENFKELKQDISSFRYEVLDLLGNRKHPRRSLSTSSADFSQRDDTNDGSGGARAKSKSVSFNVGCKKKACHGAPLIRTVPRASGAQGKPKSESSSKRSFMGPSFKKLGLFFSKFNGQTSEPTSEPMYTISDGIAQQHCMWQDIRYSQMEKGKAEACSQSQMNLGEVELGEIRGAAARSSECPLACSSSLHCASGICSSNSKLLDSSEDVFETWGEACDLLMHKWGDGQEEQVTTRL

Structure (SMILES): COc1cccc2sc(N(CCN(C)C)C(=O)c3ccc4c(c3)CCCC4)nc12 [Compound 1s, N-(2-(dimethylamino)ethyl)-N-(4-methoxybenzo[d]thiazol-2-yl)-5,6,7,8-tetrahydronaphthalene-2-carboxamide]
- IC50 (TRPC6): 4.19 ± 0.04 µM
- Effect on TRPC6 currents (TRPC6; evoked by GSK1702934A 1 μM, whole-cell voltage clamp): immediately suppressed
- IC50 (MKN-45 cells): 8 ± 0.51 µM
- Effect on agonist-induced Ca2+ response, TRPM8 (TRPM8): did not significantly affect
- Effect on agonist-induced Ca2+ response, TRPV1 (TRPV1): did not significantly affect
- Effect on agonist-induced Ca2+ response, TRPC5 (mouse TRPC5): did not significantly affect; also recorded: no effect
